ChEMBL document CHEMBL3763118, “Trioxolane-Mediated Delivery of Mefloquine Limits Brain Exposure in a Mouse Model of Malaria” (ACS Med Chem Lett, 2015)
The source made the active and inactive calls. No cut-off for these calls is given here.

Assays:
[1] = Cmax in Balb/c mouse at 50 mg/kg, ip by LC-MS/MS analysis; assay type: ADME, organism-based; parameters: dose 50 mg/kg, route intraperitoneal; conditions: in vivo
Summary of the method: (§1)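 Noncompartmental plasma PK after one i.p. dose of 50 mg/kg in uninfected mice and in P. chabaudi-infected mice. Parameters are terminal t1/2, tmax, Cmax, AUCinf, CL/F, Vz/F, MRTlast and MRTinf. F is the fraction of drug reaching systemic exposure after the i.p. dose.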

Plasmodium chabaudi [2] = assay: Antimalarial activity against Plasmodium chabaudi infected in Balb/c mouse assessed as parastemia at 8 mg/kg, ip measured 7 day postinoculation (reference value: 34 +/- 2.3 %); assay type: functional
Summary of the method: (§2)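 Mice infected with P. chabaudi received one i.p. dose on day 4 postinoculation. Parasitemia (%) was measured on days 4, 7 and 13 postinoculation and reported as mean ± SEM. Animals in poor health were sacrificed on day 8 as the protocol required.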

[3] = Mean residence time (last) in Balb/c mouse at 50 mg/kg, ip by LC-MS/MS analysis; assay type: ADME, organism-based; conditions: in vivo; summary of the method: as §1
[4] = Cmax in Plasmodium chabaudi infected Balb/c mouse at 50 mg/kg, ip by LC-MS/MS analysis; assay type: ADME, organism-based; parameters: dose 50 mg/kg, route intraperitoneal; conditions: in vivo; summary of the method: as §1
[5] = Tmax in Plasmodium chabaudi infected Balb/c mouse plasma at 50 mg/kg, ip by LC-MS/MS analysis; assay type: ADME, organism-based
Summary of the method: (§3)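 Infected mice (P. chabaudi) each got one i.p. dose of 50 mg/kg of the trioxolane conjugate. Blood and brain were collected over 24 h. Plasma and brain were analysed for intact conjugate and for released mefloquine.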

Plasma [6] = assay: Prodrug activation in Plasmodium chabaudi infected Balb/c mouse plasma assessed as mefloquine level at 50 mg/kg, ip at 24 hrs by LC-MS/MS analysis; assay type: organism-based; conditions: in vivo; summary of the method: as §3
[7] = Apparent oral clearance in Plasmodium chabaudi infected Balb/c mouse at 50 mg/kg, ip by LC-MS/MS analysis; assay type: ADME, organism-based; conditions: in vivo; summary of the method: as §1
Plasmodium chabaudi [8] = assay: Antimalarial activity against Plasmodium chabaudi infected in Balb/c mouse assessed as parastemia at 16.5 mg/kg, ip measured 13 day postinoculation; assay type: functional; summary of the method: as §2
[9] = Apparent oral clearance in Balb/c mouse at 50 mg/kg, ip by LC-MS/MS analysis; assay type: ADME, organism-based; conditions: in vivo; summary of the method: as §1
Plasmodium chabaudi [10] = assay: Antimalarial activity against Plasmodium chabaudi infected in Balb/c mouse assessed as parastemia at 16.5 mg/kg, ip measured 7 day postinoculation (reference value: 34 +/- 2.3 %); assay type: functional; summary of the method: as §2
[11] = Apparent volume of distribution during terminal phase in Plasmodium chabaudi infected Balb/c mouse at 50 mg/kg, ip by LC-MS/MS analysis; assay type: ADME, organism-based; conditions: in vivo, read-out: Vz/F; summary of the method: as §1
Plasmodium chabaudi [12] = assay: Antimalarial activity against Plasmodium chabaudi infected in Balb/c mouse assessed as parastemia at 16.5 mg/kg, ip measured 4 day postinoculation (reference value: 4.6 +/- 0.5 %); assay type: functional; summary of the method: as §2
[13] = Terminal half life in Balb/c mouse at 50 mg/kg, ip by LC-MS/MS analysis; assay type: ADME, organism-based; conditions: in vivo, read-out: beta t1/2 (converted); summary of the method: as §1
Plasmodium chabaudi [14] = assay: Antimalarial activity against Plasmodium chabaudi infected in Balb/c mouse assessed as parastemia at 8 mg/kg, ip measured 4 day postinoculation (reference value: 4.6 +/- 0.5 %); assay type: functional; summary of the method: as §2
[15] = Stability in human blood after 240 mins by LC/MS analysis; assay type: ADME; conditions: whole blood, read-out: Stability
Summary of the method: (§4)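 Compounds were incubated at 37 °C in human plasma or whole blood for 240 min (120 min in some plasma cases). The value is the percent of parent remaining.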

Plasmodium chabaudi [16] = assay: Antimalarial activity against Plasmodium chabaudi infected in Balb/c mouse assessed as parastemia at 50 mg/kg, ip measured 7 day postinoculation (reference value: 34 +/- 2.3 %); assay type: functional; summary of the method: as §2
[17] = Mean residence time (last) in Plasmodium chabaudi infected Balb/c mouse at 50 mg/kg, ip by LC-MS/MS analysis; assay type: ADME, organism-based; conditions: in vivo; summary of the method: as §1
Brain = assay: Prodrug activation in Plasmodium chabaudi infected Balb/c mouse brain assessed as mefloquine level at 50 mg/kg, ip at 24 hrs by LC-MS/MS analysis; assay type: organism-based; conditions: in vivo; summary of the method: as §3
[18] = Terminal half life in Plasmodium chabaudi infected Balb/c mouse at 50 mg/kg, ip by LC-MS/MS analysis; assay type: ADME, organism-based; conditions: in vivo, read-out: beta t1/2 (converted); summary of the method: as §1
[19] = Mean residence time (infinity) in Balb/c mouse at 50 mg/kg, ip by LC-MS/MS analysis; assay type: ADME, organism-based; conditions: in vivo; summary of the method: as §1
Plasmodium chabaudi [20] = assay: Antimalarial activity against Plasmodium chabaudi infected in Balb/c mouse assessed as parastemia at 50 mg/kg, ip measured 4 day postinoculation (reference value: 4.6 +/- 0.5 %); assay type: functional; summary of the method: as §2
[21] = AUC (infinity) in Plasmodium chabaudi infected Balb/c mouse at 50 mg/kg, ip by LC-MS/MS analysis; assay type: ADME, organism-based; parameters: dose 50 mg/kg, route intraperitoneal, time infinity; conditions: in vivo; summary of the method: as §1
[22] = Apparent volume of distribution during terminal phase in Balb/c mouse at 50 mg/kg, ip by LC-MS/MS analysis; assay type: ADME, organism-based; conditions: in vivo, read-out: Vz/F; summary of the method: as §1
[23] = Ratio of drug level in human blood to plasma; assay type: ADME, cell-free; conditions: whole blood and plasma
[24] = Mean residence time (infinity) in Plasmodium chabaudi infected Balb/c mouse at 50 mg/kg, ip by LC-MS/MS analysis; assay type: ADME, organism-based; conditions: in vivo; summary of the method: as §1
[25] = Tmax in Balb/c mouse at 50 mg/kg, ip by LC-MS/MS analysis; assay type: ADME, organism-based; conditions: in vivo; summary of the method: as §1
Plasmodium chabaudi [26] = assay: Antimalarial activity against Plasmodium chabaudi infected in Balb/c mouse assessed as parastemia at 50 mg/kg, ip measured 13 day postinoculation; assay type: functional; summary of the method: as §2
Plasma [27] = assay: Prodrug activation in Plasmodium chabaudi infected Balb/c mouse plasma assessed as mefloquine level at 50 mg/kg, ip at 30 mins by LC-MS/MS analysis; assay type: organism-based; conditions: in vivo, 0.5 h; summary of the method: as §3
[28] = Tmax in Plasmodium chabaudi infected Balb/c mouse at 50 mg/kg, ip by LC-MS/MS analysis; assay type: ADME, organism-based; conditions: in vivo; summary of the method: as §1
Plasmodium falciparum = assay: Antiplasmodium activity against Plasmodium falciparum W2 by flow cytometry; assay type: functional, organism-based
Summary of the method: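 Activity against P. falciparum, reported as EC50, the mean of three or six separate determinations.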

[29] = Stability in human plasma after 240 mins by LC/MS analysis; assay type: ADME, cell-free; conditions: read-out: Stability; summary of the method: as §4
[30] = AUC (infinity) in Balb/c mouse at 50 mg/kg, ip by LC-MS/MS analysis; assay type: ADME, organism-based; parameters: dose 50 mg/kg, time infinity, route intraperitoneal; conditions: in vivo; summary of the method: as §1
[31] = Tmax in Plasmodium chabaudi infected Balb/c mouse plasma at 10 mg/kg, ip by LC-MS/MS analysis; assay type: ADME, organism-based
Summary of the method: (§5)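 P. chabaudi-infected mice given a single 10 mg/kg i.p. dose. Blood and brain were sampled over 24 h and analysed for drug concentrations. Plasma concentration–time course used; brain levels reported at three time points.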

Plasmodium berghei [32] = assay: Antimalarial activity against Plasmodium berghei infected in Swiss-Webster mouse assessed as mouse survival upto day 28 at 10 mg/kg qd for 4 days administered via oral gavage; assay type: functional, organism-based
Summary of the method: (§6)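 Female Swiss-Webster mice (n = 5 per arm) inoculated with 10^6 P. berghei parasites. Compound or vehicle given by oral gavage once daily for 4 days, starting on the day of inoculation. Parasitemia, morbidity and mortality recorded daily over 28 days; mice euthanized as required by study protocol.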

Plasmodium chabaudi [33] = assay: Antimalarial activity against Plasmodium chabaudi infected in Balb/c mouse assessed as parastemia at 10 mg/kg, ip administered as single dose measured 4 day postinoculation (reference value: 4.6 +/- 0.5 %); assay type: functional
[34] = Drug level in Plasmodium chabaudi infected Balb/c mouse brain at 10 mg/kg, ip at 24 hrs by LC-MS/MS analysis; assay type: ADME, organism-based; conditions: read-out: Drug uptake; summary of the method: as §5
Plasmodium chabaudi [35] = assay: Antimalarial activity against Plasmodium chabaudi infected in Balb/c mouse assessed as parastemia at 10 mg/kg, ip administered as single dose measured 7 day postinoculation (reference value: 34 +/- 2.3 %); assay type: functional
Plasmodium berghei [36] = assay: Antimalarial activity against Plasmodium berghei infected in Swiss-Webster mouse assessed as decrease in parasitemia at 10 mg/kg qd for 4 days administered via oral gavage; assay type: functional, organism-based; summary of the method: as §6
Plasmodium chabaudi [37] = assay: Antimalarial activity against Plasmodium chabaudi infected in Balb/c mouse assessed as parastemia at 10 mg/kg, ip measured 13 day postinoculation; assay type: functional
Plasmodium berghei [38] = assay: Antimalarial activity against Plasmodium berghei infected in Swiss-Webster mouse assessed as mouse survival at 9.5 mg/kg qd for 4 days administered via oral gavage; assay type: functional, organism-based
Summary of the method: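 Female Swiss-Webster mice (n = 5 per arm) were inoculated with 10^6 P. berghei parasites. Oral gavage once daily for 4 days, starting on the day of inoculation; doses were equimolar across compounds. Parasitemia, morbidity and survival were followed daily for 28 days, with euthanasia as the protocol required.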

[39] = Stability in human plasma after 120 mins by LC/MS analysis; assay type: ADME, cell-free; conditions: read-out: Stability; summary of the method: as §4

O=C(O[C@H]1CCC[C@@]2(C1)OOC1(O2)C2CC3CC(C2)CC1C3)N1CCCC[C@@H]1[C@@H](O)c1cc(C(F)(F)F)nc2c(C(F)(F)F)cccc12 (some centres undefined)
Cmax [1]: 3620 ng/mL
Activity (Plasmodium chabaudi [2]): 33%
MRT last [3]: 6.93 h
Cmax [4]: 1570 ng/mL
Tmax [5]: 0.5 h
Drug metabolism (Plasma [6]): metabolite_detected
CL/F [7]: 61.2 mL/min/kg
Activity (Plasmodium chabaudi [8]): 0.65%
CL/F [9]: 24.5 mL/min/kg
Activity (Plasmodium chabaudi [10]): 0.7%
Vd/F [11]: 45.5 L/kg
Activity (Plasmodium chabaudi [12]): 4.5%
half-life [13]: 8.41 h
Activity (Plasmodium chabaudi [14]): 4.8%
remaining at 4 h [15]: 85%
Activity (Plasmodium chabaudi [16]): 0%
MRT last [17]: 6.43 h
Drug metabolism (Brain): 250 ng/mL
half-life [18]: 8.6 h
MRT inf [19]: 11 h
Activity (Plasmodium chabaudi [20]): 5.4%
AUC(0-inf) [21]: 13600 ng·h/mL
Vd/F [22]: 17.8 L/kg
blood plasma ratio [23]: 0.7
MRT inf [24]: 10.6 h
Tmax [25]: 1 h
Activity (Plasmodium chabaudi [26]): 0%
Drug metabolism (Plasma [27]): metabolite_notdetected
Tmax [28]: 2 h
EC50 (Plasmodium falciparum): 3 nM
remaining at 4 h [29]: 94%
AUC(0-inf) [30]: 34100 ng·h/mL

CC(C)(N)CNC(=O)C[C@H]1CC[C@]2(CC1)OOC1(O2)C2CC3CC(C2)CC1C3 (some centres undefined)
blood plasma ratio [23]: 1.5
EC50 (Plasmodium falciparum): 2.5 nM

O[C@@H](c1cc(C(F)(F)F)nc2c(C(F)(F)F)cccc12)[C@H]1CCCCN1 (racemic) [(S,R)-MEFLOQUINE]
Tmax [31]: 5 min
Activity (Plasmodium berghei [32]): Active
Activity (Plasmodium chabaudi [33]): 4.8%
remaining at 4 h [15]: 95%
concentration at 24 h [34]: 1400 ng/mL
Activity (Plasmodium chabaudi [35]): 0.02%
blood plasma ratio [23]: 1.6
inhibition (Plasmodium berghei [36]): Active
Activity (Plasmodium chabaudi [37]): 0%
EC50 (Plasmodium falciparum): 2.5 nM
remaining at 4 h [29]: 97%

CC(C)(N)CNC(=O)O[C@H]1CCC[C@@]2(C1)OOC1(O2)C2CC3CC(C2)CC1C3 (some centres undefined)
Activity (Plasmodium berghei [38]): Active
remaining at 2 h [39]: 97%
EC50 (Plasmodium falciparum): 2.7 nM

C[C@@H]1CC[C@H]2[C@@H](C)C(=O)O[C@@H]3O[C@@]4(C)CC[C@@H]1[C@]32OO4 [ARTEMISININ]
EC50 (Plasmodium falciparum): 9.3 nM
